Laboratory results published in publication PMC6904838 (International Journal for Parasitology: Drugs and Drug …, 2019).

How the values were obtained:
[1] = HepG2 cytotoxicity; format: cell-based; conditions: human, HepG2 cells (ATCC HB-8065)
How it was run: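 HepG2 human hepatocarcinoma cells in Glutamax DMEM with 10% FBS and penicillin/streptomycin, seeded and held at 37 °C under 5% CO2. Serial dilutions of test compound (0.01–200 μM) added, viability read after 72 h by Alamar Blue per manufacturer's protocol. CC50 derived by non-linear fitting of viability versus concentration.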

[2] = test system: L. infantum amastigotes; format: cell-based, Leishmania infantum
How it was run: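 Female BALB/c mice were infected intraperitoneally with 10^8 iRFP-expressing metacyclic promastigotes. After five weeks, spleen cells were collagenase-dispersed into RPMI with 10% FBS and exposed to test compound (0.01–200 μM) at 37 °C, 5% CO2. After 72 h, amastigote viability was read by infrared fluorescence at 713 nm, and EC50 came from a nonlinear fit. HepG2 CC50 (Alamar Blue, 72 h, 0.01–200 μM) was divided by this EC50.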

[3] = test system: L. infantum promastigotes; test: In vitro assay on iRFP-L. infantum promastigotes; format: cell-based, Leishmania infantum
How it was run: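 iRFP-expressing L. infantum BCN150 promastigotes at 1 × 10^6 cells/mL in supplemented M199 (25 mM HEPES pH 6.9, 10% FBS). DMSO stocks were diluted in M199 to 0.01–200 μM final, with 72 h exposure at 26 °C. Viability was read as 713 nm infrared fluorescence, in triplicate. EC50 came from nonlinear fits. SIp = HepG2 72 h Alamar Blue CC50 / promastigote EC50.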

## CCCCCCCCCCCCCCCCOP(=O)([O-])OCC[N+](C)(C)C [MTF, Miltefosine]
[1]
  CC50 at 72 h: 50.4 ± 4.3 µM
[2]
  SIa: Selectivity Index for amastigotes (CC50 HepG2/EC50 amastigotes): 21
[3]
  SIp: Selectivity Index for promastigotes (CC50 HepG2/EC50 promastigotes): 8.5
